# An excerpt weighted towards active compounds, which were near 3.5% of everything screened.
# MrgX1 antagonist = antagonists of human MrgX1 receptor. Q96LB2. MRGX1-HEK293 calcium flux, Fluo-4, BAM8-22 antagonism; stronger effect = lower value. B-score at 10 µM. actives 1.3% (n = 310,000);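 active means calcium-response B-score plate-corrected more than 3 library SD below zero, starting fluorescence within 5 deviations, no agonist response on first addition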;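 further: peak minus trough fluorescence over baseline after final BAM8-22 challenge near maximal dose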
# Target sequence (Q96LB2 whole entry, looked up): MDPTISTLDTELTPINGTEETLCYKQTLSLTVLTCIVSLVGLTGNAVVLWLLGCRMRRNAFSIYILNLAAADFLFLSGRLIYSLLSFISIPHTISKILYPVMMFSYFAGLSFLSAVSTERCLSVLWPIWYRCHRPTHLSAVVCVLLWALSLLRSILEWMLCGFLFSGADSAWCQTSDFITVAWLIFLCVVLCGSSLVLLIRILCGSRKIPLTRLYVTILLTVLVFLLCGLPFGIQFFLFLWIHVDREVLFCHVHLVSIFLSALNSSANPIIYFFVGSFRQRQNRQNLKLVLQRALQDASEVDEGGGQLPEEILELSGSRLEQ
# RGS4 act = potentiators or activators of RGS4; HEK293 M3R/inducible RGS4, carbachol calcium flux Fluo4; stronger effect = lower value; B-score at 10 µM; actives 0.92% (n = 310,000);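 active means B-score of the integrated calcium signal more than 4 SD below the library mean, with starting fluorescence not abnormally high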;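 further: negative B-score means reduced calcium response which marks RGS4 activation or potentiation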
#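 Detection: kinetic calcium fluorescence imaging with Fluo4-AM dye, 2 µM / Material: HEK293 cells with stable M3R and inducible RGS4 / Schedule: recording 10 s baseline at 1 Hz, 100 s post-agonist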
# MrgX1 agonist = agonists of human MrgX1 receptor; AID 588627; actives 0.44% (n = 310,000); MrgX1-HEK293 cells, Fluo-4 calcium fluorescence, agonist mode; stronger effect = higher value; Q96LB2; B-score at 10 µM;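 active means calcium response B-score plate-corrected fluorescence ratio at least 3 library SD, with starting fluorescence B-score inside 5 SD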
#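 times = overnight plating, then 30 min 37 °C plus 30 min room-temperature dye loading | assay system = stable human MrgX1 HEK293 cell line | input = fifteen thousand cells per well | signal = kinetic calcium dye fluorescence, Fluo-4 NW | dosing = compound delivered in addition one of three | read-out = B-scored fluorescence response ratio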
# RGS4 block = inhibitors of human RGS4; P49798; HEK293 M3R/RGS4 inducible, Fluo-4 calcium flux; stronger effect = higher value; triggered by carbachol at its EC20; B-score at 10 µM; actives 0.45% (n = 310,000); AID 463165;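 active means B-score, a plate-corrected calcium signal, over three deviations above library mean, with baseline fluorescence within five deviations of library mean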;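 further: RGS4 expression induced by doxycycline in cells with stable M3 receptor; B-score is computed from the integrated fluorescence ratio over baseline after carbachol; higher B-score means a larger calcium signal and so more RGS4 inhibition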
# Target sequence (P49798 whole entry, looked up): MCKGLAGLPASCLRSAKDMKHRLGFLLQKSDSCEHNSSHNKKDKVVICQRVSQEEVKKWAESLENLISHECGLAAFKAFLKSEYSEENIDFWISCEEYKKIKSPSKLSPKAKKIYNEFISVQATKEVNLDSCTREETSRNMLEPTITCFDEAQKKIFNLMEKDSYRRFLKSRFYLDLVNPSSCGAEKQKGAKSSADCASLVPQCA
# MrgX1 allo act = human MrgX1 positive allosteric modulation, primary screen. MrgX1-HEK293, Fluo-4 calcium flux, FDSS; stronger effect = higher value. actives 0.63% (n = 310,000). AID 588675. Q96LB2. B-score at 10 µM;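 active means plate-corrected calcium response at least 3 library SD above typical, normal starting fluorescence, not activating the receptor alone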;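 further: compound read alongside a low EC10 to EC30 dose of BAM8-22 agonist; peak minus trough fluorescence over baseline measured at the second addition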
# RGS4 block valid = RGS4 inhibitor validation. actives 65% (n = 1,700). shares compounds with RGS4 block. HEK293 M3R/RGS4, carbachol calcium Fluo-4 fluorescence; carbachol added at its EC20; 0 = buffer wells, 100 = carbachol control. calcium response, % at 10 µM;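 active means duplicate-averaged calcium response above the buffer-only control mean plus 5 SD of those controls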;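 further: integrated fluorescence ratio F max minus min over baseline F0; higher response in RGS4-induced cells means RGS4 inhibition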
# RGS4 uninduced = counter-screen for RGS4 inhibitors: effect in non-induced cells; shares compounds with RGS4 block; HEK293 M3R non-induced, carbachol calcium Fluo-4; submaximal (EC20) carbachol stimulus; buffer wells 0%, carbachol control wells 100%; activity (percent), % at 10 µM; actives 20% (n = 1,900); AID 493000; call rule not given here;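 further: RGS4 induction absent so cells express M3R without RGS4; higher means more calcium signal and flags a non-specific hit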
# RGS4 inh ctr2 = second counter-screen for RGS4 inhibitors: non-induced cells without carbachol. shares compounds with RGS4 block. HEK293 M3R/RGS4 non-induced, Fluo-4 calcium, no carbachol; normalised: buffer wells 0%, carbachol wells 100%. AID 493001. actives 22% (n = 1,900). calcium response (agonist-mode artifact), % at 10 µM;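 active means duplicate-averaged calcium rise in uninduced cells above buffer wells' mean plus 5 SD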
# An asterisk follows results filed as active; i = inactive; · = no result given.
SMILES,MrgX1 antagonist,RGS4 act,MrgX1 agonist,RGS4 block,MrgX1 allo act,RGS4 block valid,RGS4 uninduced,RGS4 inh ctr2
N=C(N)SCc1ccc(O)c([N+](=O)[O-])c1,i,i,i,i,i,·,·,·
COc1cccc(-c2c(C(=O)N/N=C/c3cccs3)nnn2-c2nonc2N)c1,-7.58*,i,i,i,i,·,40.0%*,i
CN(C)CC#CCC(O)(c1ccccc1)C1CCCCC1 (stereo not drawn),i,i,i,i,i,·,·,·
Cc1ccc(-c2csc(Nc3ccccn3)n2)cc1,i,i,i,9.05*,i,i,i,i
O=C1/C(=C/c2cccnc2)Sc2ccccc21,i,i,46.8*,7.92*,i,42.0%*,46.5%*,32.5%*
Cn1c(SCC(=O)N=Nc2c(O)[nH]c3ccccc23)nc2ccccc21,i,i,i,i,i,·,·,·
CCOC(=O)c1cccnc1SCC(=O)N(CC)c1cccc(C)c1,i,i,i,i,i,·,·,·
COc1cccc(-c2csc(NC3OC(=O)c4c3ccc(OC)c4OC)n2)c1 (stereo not drawn),i,i,i,i,i,·,i,i
COC(=O)C1=C(CS(=O)(=O)c2ccc(OC)c(OC)c2)NC(=O)NC1c1ccc(O)c(OC)c1 (stereo not drawn),i,i,i,19.3*,i,6.0%*,i,i
Cc1noc(C(=O)Nc2cccc(O)c2)c1Cl,i,i,i,i,i,·,·,·
Oc1c(Cl)cc(Cl)cc1C=Nc1ccc(N2CCOCC2)cc1,i,i,i,4.98*,i,i,i,93.0%*
CC1CCCCC1NC(=O)c1cccc(S(=O)(=O)N2CCN(C)CC2)c1 (stereo not drawn),i,i,i,i,i,·,·,·
Cc1ccc(C)c(NC(=O)CCc2nnc3ccc(NCc4ccco4)nn23)c1,i,i,i,i,i,·,·,·
CN1/C(=C\C=C2/SC(=S)N(CC(=O)O)C2=O)C(C)(C)c2ccccc21,i,i,i,i,i,·,·,·
COc1cc(CN2CCc3ccc(NC(=O)CCc4ccccc4OC)cc3C2)ccc1O,i,i,i,i,i,·,·,·
Cc1ccc(C(=O)C2=C(O)C(=O)N(Cc3ccco3)C2c2cccc(Br)c2)o1 (stereo not drawn),i,i,i,i,i,·,·,·
O=C1c2[nH]nc(-c3ccccc3O)c2C(c2ccccc2F)N1Cc1ccco1 (stereo not drawn),i,i,i,16.3*,i,34.0%*,40.5%*,i
O=C(c1cc(COc2ccc(F)cc2F)on1)N1CC2C[C@@H]3CC1C[C@H](C2)C3,i,i,i,i,i,·,·,·
COc1ccc(C(=O)Nc2cc(C(F)(F)F)ccc2Cl)cc1OC,i,i,i,i,i,·,·,·
CCOc1cccc(-c2c(C(=O)N/N=C/c3cccs3)nnn2-c2nonc2N)c1,i,i,i,5.56*,i,30.5%*,i,i
Cc1ccc(/C=C2/NC(=O)N(Cc3ccccc3)C2=O)o1,i,i,i,5.04*,i,i,i,35.5%*
Cc1ccc(S(=O)(=O)NNC(=O)C2Cc3c(ccc4ccccc34)O2)cc1 (stereo not drawn),i,i,i,i,i,·,·,·
O=[N+]([O-])c1ccccc1S(=O)(=O)Oc1ccc(/C=N/n2cnnc2)cc1,i,i,i,i,i,·,·,·
Cc1ccc2cc(CN(Cc3ccc4c(c3)OCO4)Cc3nnnn3Cc3ccco3)c(=O)[nH]c2c1,i,i,i,i,i,i,i,8.5%*
CCOc1ccc(-c2c(C(=O)N/N=C/c3ccc(C)s3)nnn2-c2nonc2N)cc1,i,i,i,i,i,·,·,·
SMILES,MrgX1 antagonist,RGS4 act,MrgX1 agonist,RGS4 block,MrgX1 allo act,RGS4 block valid,RGS4 uninduced,RGS4 inh ctr2
Cc1cc(NC(=O)COC(=O)C2CCN(S(=O)(=O)c3ccccc3)CC2)c([N+](=O)[O-])cc1C,i,i,i,i,i,·,·,·
O=C(N/N=C/c1cc2cc3c(cc2nc1Cl)OCO3)c1ccncc1,i,i,i,7.83*,i,i,i,i
CN(CC(=O)Nc1ccccc1Cl)C(=O)CSc1nncn1C,i,i,i,i,i,·,·,·
CCOC(=O)C(=O)NNc1ccc(Cl)cc1,i,i,i,i,i,·,·,·
COC(=O)C1(CC2CC(c3ccncc3)=NO2)CCN(C(=O)OC(C)(C)C)CC1 (stereo not drawn),i,i,i,i,i,·,·,·
O=S(=O)(Cc1noc(-c2ccc(Cl)cc2)n1)Cc1ccco1,i,i,i,i,i,·,·,·
CCOC(=O)N1CCc2c(sc3c2c(=O)n(Cc2ccccc2)c(=O)n3Cc2ccccc2F)C1,i,i,i,7.34*,i,56.5%*,33.5%*,i
O=C(Oc1ccc(Cl)c2cccnc12)c1cccc([N+](=O)[O-])c1,i,i,i,4.71*,i,25.0%*,i,i
O=C(NCc1ccco1)c1nc2c(nnn2Cc2cccc(Cl)c2)c(=O)[nH]1,i,i,i,7.95*,i,21.5%*,i,i
CCc1nnc(NC(=O)CSc2ccc(-c3ccccc3OC)nn2)s1,i,i,i,i,i,·,·,·
O=C(CSc1n[nH]c(=O)n1C1CC1)Nc1ccccc1,i,i,i,i,i,·,·,·
O=C(c1cnn2c(C(F)(F)F)cc(-c3ccccc3)nc12)N1CCCCC1c1cccnc1 (stereo not drawn),i,i,i,i,i,·,·,·
